Hits are enriched below; roughly 4.2% of the tested compounds scored in any of these assays.
Cl transport mod: modulators of human KCC2 chloride dependent transport; Q9H2X9; KCC2 cells, thallium flux FluoZin-2 fluorescence; B-score of Tl+ flux slope (higher = more flux/activation; lower = inhibition) at 10 µM; actives 2.2% (n = 190,000);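 active = thallium flux slope and its plate-corrected score both differing from the plate sample mean at a set confidence after two filtering rounds, in either direction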;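 also: slope of fluorescence scaled to starting intensity during 10 to 20 s after thallium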
Autophagy HCS: autophagy modulation, high-content screen; MEF GFP-LC3 puncta imaging; test concentration mostly 10 µM; calls only at 10 µM (by protocol); actives 0.98% (n = 190,000);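 active = percentage of spot-positive cells more than 3 SD above its plate mean, without a fluorescence outlier flag or 80% toxicity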;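 also: spot-positive cell cutoff set from DMSO-treated cells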
WT yeast gro inh: growth inhibition of WT yeast, mitochondrial fusion screen | mitochondrial fusion phenotypic screen, WT strain | inhibition, % at 10 µM | actives 2.1% (n = 190,000) | AID 1362; in the data active = inhibition above about 58%; tested in S. cerevisiae
SKKanGAS inh: SKKanGAS growth inhibition. S. pyogenes SKKanGAS, kanamycin growth, BacTiter-Glo, 6 h. actives 1.3% (n = 300,000). inhibition, % at 7.5 µM;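 active = mean replicate score, as percent of positive control median, at least 50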;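 also: strain carries kanamycin resistance gene driven by streptokinase promoter and grows in 40 µg/ml kanamycin; loss of luminescence reflects streptokinase promoter inhibition or plain growth inhibition; 0% = median of DMSO wells and 100% = positive control at its reference dose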
Rad51 HR inh: blocks human Rad51 in homologous recombination; hRad51 DNA strand exchange, fluorescence dequenching; inhibition, % at 10 µM; actives 0.085% (n = 200,000); AID 1385;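 active = inhibition above 40% at the single screening dose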;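 also: 0% = DMSO control wells and 100% = blanks with heterologous ssDNA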
Target sequence (Q06609 whole entry, looked up): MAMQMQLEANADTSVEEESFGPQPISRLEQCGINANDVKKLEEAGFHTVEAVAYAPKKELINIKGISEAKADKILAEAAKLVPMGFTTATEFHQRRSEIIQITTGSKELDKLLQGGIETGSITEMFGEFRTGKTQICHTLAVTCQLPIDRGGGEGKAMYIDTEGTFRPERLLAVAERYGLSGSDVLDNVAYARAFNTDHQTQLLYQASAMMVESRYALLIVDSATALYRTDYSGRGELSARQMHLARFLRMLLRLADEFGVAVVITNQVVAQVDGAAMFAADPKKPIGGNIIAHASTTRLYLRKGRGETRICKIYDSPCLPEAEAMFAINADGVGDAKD
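Material: human Rad51–ssDNA filaments; Probe or stimulus: labelled 47-mer dsDNA for strand exchange; Doses: single 10 µM dose; Incubation: 37 °C 15-min filament assembly, 30-min compound preincubation, 15-min exchange; Technique: FRET fluorescence dequenching, excitation 485 nm, emission 520 nm; Measure: Fluorescence-based percent inhibition, control- and blank-normalised; Benchmarks: plate control and blank wells.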
Ins promoter up: MIN6 insulin promoter up-regulation; MIN6 insulin promoter-GFP reporter, high-content imaging; stronger effect = higher value; z-score at 5 µM; actives 0.3% (n = 190,000);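 active = z-score above 3 at 5 µM with at least 500 cells counted in the well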
An asterisk follows results filed as active; i = inactive; u = inconclusive; x = not tested or not shown; + = active, no number.

SMILES | Cl transport mod | Autophagy HCS | WT yeast gro inh | SKKanGAS inh | Rad51 HR inh | Ins promoter up
O=C1CN(C(=O)CNCc2ccccc2)c2ccccc2N1 | 2.08 | x | x | -2.6 | x | -0.31
C=C(C)C1Cc2c(C)nn(-c3cccc4ccccc34)c2C1 (stereo not drawn) | 0.0497 | i | 85.7* | u | 3.4 | 0.13
CC(C)(C)c1ccc(-c2cc(C(=O)NNC(=O)Nc3ccccc3)c3ccccc3n2)cc1 | 0.259 | i | 23.1 | 56.3* | -10.3 | x
C/C(=C/c1ccccc1)C(=O)N1CCN(c2ccc(F)cc2)CC1 | x | x | x | 9.4 | x | x
NC(=O)c1ccsc1NC(=O)c1ccc2c(c1)CCCC2 | -0.25 | i | 69.7* | 6.6 | 1.9 | -0.38
CCn1c(CC(=O)Nc2ccccc2)n[nH]c1=S | 0.062 | i | -0.2 | 3.4 | 1.8 | 0.92
O=C1/C(=C/c2ccccc2)NC(=S)N1C(c1ccccc1)c1ccccc1 | 1.08 | + | 19.2 | 1.0 | -1.0 | x
CCOc1ccc(C(C(=O)NCC2CCCO2)N(Cc2cccs2)C(=O)c2snc(C(N)=O)c2N)cc1 (stereo not drawn) | x | x | x | -2.3 | x | x
COc1ccc(C(=O)Nc2nc3ccccc3s2)c(OC)c1 | x | x | x | 53.2* | x | x
O=C(CNC(=S)N(Cc1ccccc1)Cc1cccs1)NCc1ccc(F)cc1 | -0.654 | i | 60.9* | 5.6 | -1.0 | -0.43
Cc1ccc(OCC(=O)Nc2cccnc2Cl)cc1C | x | x | x | -6.4 | x | x
COc1ccc(CN(C)C(=O)c2ccc(NS(=O)(=O)c3ccc(F)cc3)cc2)c(OC)c1OC | x | x | x | -4.5 | x | x
Cc1ccc(C(=O)N/N=C/c2cccc(OC(=O)/C=C/c3ccco3)c2)cn1 | -0.233 | i | -9.1 | 10.3 | -29.3 | 0.31
Cc1cccc(C(=O)CC(=O)c2cc(Cl)ccc2O)c1 | x | i | 61.0* | 94.1* | 1.0 | x
Cc1cc2nc(-c3ccc(SCC(=O)NC(C)C)nc3)[nH]c2cc1C | -0.722 | i | 14.6 | 5.1 | 6.0 | 0.33
Cc1ccc(C(=O)N[C@@H](C)CN2C3=NC[C@H](C(C)C)N3C[C@H]2Cc2ccc(O)cc2)cc1Br | -0.503 | + | -8.2 | -3.6 | 4.2 | -0.36
COc1ccccc1-c1cc(-c2ccccc2)nc(SCC(=O)O)c1C#N | x | x | x | 83.8* | x | x
C=CCc1c(NCCO)nc(C)[nH]c1=O | -0.761 | i | -11.1 | -7.9 | 18.1 | -0.22
CCOC(=O)N1CCN(C(=O)CCCn2c(=S)[nH]c3ccccc3c2=O)CC1 | -0.738 | i | -4.1 | -1.3 | 12.9 | 0.15
COc1ccccc1N1CCN(C(=O)C2CC=CCC2C(=O)O)CC1 (stereo not drawn) | -3.57* | i | 1.0 | -2.5 | 0.5 | 0.33
N#Cc1nc(Cc2cccc3ccccc23)oc1NCc1ccc(F)cc1 | -2.81 | i | 70.7* | 1.3 | -3.4 | -0.38
Cc1cc(/C=C2\SC(=S)N(C)C2=O)c(C)n1-c1ccccc1O | x | x | x | 88.4* | x | x
COc1ccc(-n2cc3c(-c4cccc(Br)c4)nnc(C)c3n2)cc1 | -2.3 | + | 70.5 | 28.3 | 3.4 | -0.93
CC1=NN(C(=O)c2ccccc2)C(O)(c2ccc(Br)cc2)C1 (stereo not drawn) | -0.522 | x | x | 1.2 | 7.7 | -0.09
CC1(C)c2ccccc2-n2c1cc1oc(=O)cc(O)c1c2=O | -2.09 | x | x | 96.1* | -16.3 | 0.88
SMILES | Cl transport mod | Autophagy HCS | WT yeast gro inh | SKKanGAS inh | Rad51 HR inh | Ins promoter up
CCC(C)N1CCN(C(=O)c2cccs2)CC1 (stereo not drawn) | 0.295 | i | -1.5 | x | -3.6 | x
Cc1[nH]c(C)c(S(=O)(=O)N2CCN(c3ccccc3F)CC2)c1C(=O)N1CCCC1 | x | x | x | -1.4 | x | x
Cc1c(C(=O)NCc2ccco2)oc2ccccc12 | x | x | x | 2.4 | x | x
CCOC(=O)c1sc(N2C(=O)C(O)=C(C(=O)c3ccc(C)o3)C2c2cccc([N+](=O)[O-])c2)nc1C (stereo not drawn) | x | x | x | 61.3* | x | x
COc1ccccc1NC(=O)Nc1nnc(CC(=O)Nc2ccccc2)s1 | -0.287 | i | 7.2 | -27.2 | 6.1 | x
CC1CCCCC1NC(=S)Nc1ccc(SC(F)F)cc1 (stereo not drawn) | -1.27 | i | 69.0* | 41.7 | -0.7 | 0.94
CCCCCCN1C=CC=C/C1=C\C=C(C#N)C#N | -3.23 | x | x | -2.9 | x | 0.22
CC(C)N(Cc1ccccc1)C(=S)NC(=O)C1(C)CC1(Cl)Cl (stereo not drawn) | 84.6* | i | 26.1 | 0.7 | 1.0 | 0.01
O=C(NCc1ccco1)c1cccnc1-c1nc2ccccc2s1 | -0.698 | i | 63.8* | -8.4 | x | -0.91
O=C(O)CCc1nc2cc(C(F)(F)F)ccc2n(Cc2ccccc2)c1=O | x | x | x | 2.5 | x | x
CC(C)Cc1cc(C(=O)N2CCN(C(c3ccccc3)c3ccccc3)CC2)no1 | 0.0828 | i | 58.7* | 12.2 | -3.4 | -1.55
CCc1nnc(NC(=O)C2Cc3ccccc3CN2S(=O)(=O)c2ccc(C)cc2)s1 (stereo not drawn) | -0.313 | i | 78.7* | 7.7 | -5.0 | -0.22
COc1ccc(NC(=O)CSc2ccc3c(c2)OCCO3)cc1OC | 0.0581 | i | 86.3* | 5.5 | 6.0 | -0.26
O=C(O)C(Cc1cn[nH]n1)=NO | -0.000443 | x | x | 5.3 | 8.0 | 0.04
O=C1N/C(=N\N=C\c2ccc3ncccc3c2)SC1Cc1ccc(SC(F)F)cc1 (stereo not drawn) | 0.0514 | i | 8.2 | x | 3.2 | x
Cc1ccc(N(CC(=O)NCc2ccccn2)S(=O)(=O)c2ccccc2)cc1C | x | x | x | 1.8 | x | x
COc1ccc(-c2cc(-c3ccccc3)nc(SC(C)C(=O)O)c2C#N)cc1 (stereo not drawn) | x | x | x | 32.3 | x | x
COc1ccc(C(=O)NC(=S)NNC(=O)c2ccccc2C)cc1 | x | x | x | 101.2* | x | x
C=CCN1C(=O)/C(=C/C=C2/N(CC)c3ccc(S(=O)(=O)N(C)C)cc3N2CC)SC1=S | -0.0202 | + | 26.0 | 23.5 | -275.6 | x
Cc1ccc(CNC(=O)CNC(=O)c2c(C)nn(C)c2Cl)cc1 | 0.381 | i | -22.6 | 3.4 | -10.6 | 0.52
CCN(CC)c1ccc(/C=N/Nc2nc3ccccc3[nH]2)cc1 | 0.0354 | + | 78.5* | 95.5* | -0.9 | 0.16
O=C(COC(=O)/C=C/c1ccccc1[N+](=O)[O-])NCC(F)(F)F | -0.131 | i | 12.2 | -2.7 | -8.1 | -0.62
Cc1ccccc1/C=C1\SC(=S)N(/N=C/c2cc([N+](=O)[O-])ccc2O)C1=O | x | i | -10.5 | -14.5 | -3.4 | 0.25
COc1ccc(NC(=O)CN(C)C(=O)c2ccc(NS(=O)(=O)c3cccc([N+](=O)[O-])c3)cc2)cc1 | x | x | x | -2.2 | x | x
CCOC(=O)c1ccc(NC(=S)NC(=O)COc2ccccc2)cc1 | 17.5* | i | 11.2 | 6.0 | 0.5 | -0.71
COc1ccc(-c2nn(C)c(=O)[nH]2)cc1 | x | x | x | -5.2 | 4.2 | 0.14
Cn1c(SCC(=O)Nc2ccc3c(c2)n(C)c(=O)n3C)nnc1-c1ccncc1 | x | x | x | 3.5 | x | x
O=C(NCCc1ccccc1)C1CCC(=O)N1CCc1ccccc1 (stereo not drawn) | x | x | x | 0.6 | x | x

Compound activity as filed in PubChem.
